According to PMC9826267 (Chembiochem, 2022):

Legend:
[1] = biological target: T1, GlnA4Sc (Streptomyces coelicolor, UniProt O88070); experiment: GlnA4Sc enzyme activity assay; format: biochemical
T1 sequence (O88070 1-462): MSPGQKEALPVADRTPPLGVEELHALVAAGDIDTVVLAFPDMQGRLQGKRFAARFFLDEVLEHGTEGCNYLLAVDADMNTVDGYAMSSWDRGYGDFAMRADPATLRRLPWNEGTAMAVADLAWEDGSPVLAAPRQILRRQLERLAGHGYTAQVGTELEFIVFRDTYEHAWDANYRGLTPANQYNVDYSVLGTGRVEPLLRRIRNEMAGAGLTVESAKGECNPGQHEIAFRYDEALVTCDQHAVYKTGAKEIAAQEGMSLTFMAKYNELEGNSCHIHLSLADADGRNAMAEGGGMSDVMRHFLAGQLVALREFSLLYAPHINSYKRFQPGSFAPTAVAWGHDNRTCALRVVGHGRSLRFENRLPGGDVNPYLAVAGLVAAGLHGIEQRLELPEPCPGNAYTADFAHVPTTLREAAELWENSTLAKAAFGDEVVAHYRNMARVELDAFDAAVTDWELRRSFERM

[2] = biological target: GlnA1Mt (Mycobacterium tuberculosis, UniProt P9WN39); format: biochemical; conditions: at 5 mM (SI Figure 2)
[3] = tested on: S. coelicolor M145; experiment: S. coelicolor growth assay; format: cell-based, Streptomyces coelicolor
How it was run: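 S. coelicolor M145 grown in defined Evans medium with 25 mM ammonium chloride, L-glutamine or ethanolamine hydrochloride as sole nitrogen source. Test compound added at final 100, 50, 25, 12.5, 6.25, 3.125, 1.562, 0.781 or 0 μM. Cultures shaken at 180 rpm for 7 days at 30 °C. Phase-contrast images taken at x400; hyphae thickness used to quantify growth.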

Chain of GlnA1Mt (P9WN39 whole entry): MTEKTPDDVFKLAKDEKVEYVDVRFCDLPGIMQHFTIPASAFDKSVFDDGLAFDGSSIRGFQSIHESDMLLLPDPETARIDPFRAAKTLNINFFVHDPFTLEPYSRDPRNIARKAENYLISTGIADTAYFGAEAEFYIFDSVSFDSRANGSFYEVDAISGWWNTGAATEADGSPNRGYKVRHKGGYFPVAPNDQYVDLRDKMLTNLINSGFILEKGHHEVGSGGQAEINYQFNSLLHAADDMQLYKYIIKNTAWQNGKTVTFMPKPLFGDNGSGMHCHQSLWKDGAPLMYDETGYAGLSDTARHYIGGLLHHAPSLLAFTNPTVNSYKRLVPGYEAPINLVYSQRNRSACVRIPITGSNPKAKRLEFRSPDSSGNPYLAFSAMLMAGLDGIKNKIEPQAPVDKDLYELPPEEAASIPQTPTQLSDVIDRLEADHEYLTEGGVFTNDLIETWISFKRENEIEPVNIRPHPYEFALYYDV

Row | Compound | IC50 [1] | Activity against GlnA1Mt (in words) [2] | Hyphae thickness with additional glutamine (rescue) ([3]; 100 μM inhibitor, additional glutamine as alternative nitrogen source) | Non-specific toxic effects (in words) ([3]; 100 μM, glutamine rescue control experiment) | Size of mycelial agglomerates (in words) ([3]; lowest tested concentration 0.78 μM, ethanolamine as nitrogen source) | Inhibition of GlnA4Sc activity (in words) ([1]; Figure 1a/1b)
1 | N=S(=O)(CCO)CC[C@H](N)C(=O)O (stereo partly drawn) [7 a, (2S)‐2‐Amino‐4‐(2‐hydroxyethylsulfonimidoyl)butanoic acid] | 2170 µM | – | – | – | – | –
2 | N=S(=O)(CCCO)CC[C@H](N)C(=O)O (stereo partly drawn) [7 b, (2S)‐2‐Amino‐4‐(3‐hydroxypropylsulfonimidoyl)butanoic acid] | 12.3 µM | neither 7 b nor 8 showed activity | 1.11 μm | excludes any non‐specific toxic effects | reduced the size of the mycelial agglomerates | –
3 | N=S(=O)(CCCCO)CC[C@H](N)C(=O)O (stereo partly drawn) [7 c, (2S)‐2‐Amino‐4‐(4‐hydroxybutylsulfonimidoyl)butanoic acid] | 79.3 µM | – | – | – | – | –
4 | CS(=O)(CC[C@H](N)C(=O)O)=NCCO (stereo partly drawn) [compound 8, (2S)‐2‐Amino‐4‐(N‐(2‐hydroxyethyl)‐methylsulfonimidoyl)butanoic acid] | 659 µM | neither 7 b nor 8 showed activity | – | – | – | inhibited
